An excerpt weighted towards active compounds, which were near 4.5% of everything screened.
OX1R antag-1 = antagonists of human orexin 1 receptor; 0.43% of 330,000 active; AID 434989; CHO/OX1R cells, Fluo-8 calcium fluorescence, orexin A; O43613; inhibition, % at 5 µM;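 active = inhibition above its plate's threshold, mean inhibition of all tested compounds on the plate plus 3 SD, cut at about 37% in these data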;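 also: 0% = orexin A challenge wells and 100% = SB-334867-A antagonist wells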
Target sequence (O43613 whole entry, looked up): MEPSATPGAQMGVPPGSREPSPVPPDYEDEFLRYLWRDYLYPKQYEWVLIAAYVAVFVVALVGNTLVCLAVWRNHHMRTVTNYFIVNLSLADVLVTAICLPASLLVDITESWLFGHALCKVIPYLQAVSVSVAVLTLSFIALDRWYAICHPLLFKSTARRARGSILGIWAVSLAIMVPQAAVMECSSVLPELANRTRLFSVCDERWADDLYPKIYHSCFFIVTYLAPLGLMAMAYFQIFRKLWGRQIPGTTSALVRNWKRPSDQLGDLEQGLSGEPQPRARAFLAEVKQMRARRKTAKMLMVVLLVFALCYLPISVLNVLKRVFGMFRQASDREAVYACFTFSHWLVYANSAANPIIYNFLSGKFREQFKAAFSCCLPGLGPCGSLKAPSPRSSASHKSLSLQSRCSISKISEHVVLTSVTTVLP
CHO parental Ca = counter-screen for OX1R antagonists: effect in parental CHO cells | parental CHO-K1, ATP-induced calcium, Fluo-8 fluorescence | inhibition, % at 5.6 µM | 0.63% of 330,000 active | AID 463079;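 active = inhibition above that plate's mean sample inhibition plus 3 SD, cut at about 26% in these data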;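 also: 0% = ATP-challenged DMSO wells and 100% = DMSO wells without ATP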
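Test system: untransfected parental CHO cell line. Compound: one dose, 5.6 µM nominal. Detection: intracellular calcium via Fluo-8 no-wash fluorescent dye. Measure: % inhibition. Benchmarks: ATP-challenged DMSO wells low, unchallenged DMSO wells high.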
TAAR1 agonist = human TAAR1 agonism | CHO RD-HGA16 TAAR1, Fluo-8 calcium fluorescence; vehicle wells 0%, saturating PEA agonist 100% | activation, % at 3 µM | 0.99% of 360,000 active | AID 624467;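 active = activation above the mean activation of all test compounds in the run plus 3 SD, cut at about 38% in these data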
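Assay system: CHO-derived RD-HGA16 cells with stable Gα16 and human TAAR1; timing: 17-24 h seeding, 75 min 37 °C dye, 30 min RT; read-out: % activation from peak over basal fluorescence ratio, DMSO-to-PEA scaled; measured by: kinetic Fluo-8 calcium fluorescence; benchmarks: low control DMSO, high control PEA (EC100); doses: 3 µM single concentration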
OX1R antag-2 = blocks the human orexin 1 receptor; O43613; OX1R-expressing cells, FRET antagonist read-out; inhibition, % at 6.6 µM; 1.8% of 330,000 active; AID 485270; in the data active = inhibition mostly above about 38%, no sharp cut-off; inactive = mostly below about 40%;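 also: 0% = agonist challenge alone and 100% = reference antagonist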
TAAR1 antag = antagonists of human TAAR1 | CHO RD-HGA16 TAAR1, Fluo-8 calcium fluorescence, antagonist | AID 624466 | Q96RJ0 | 1.5% of 360,000 active | inhibition, % at 3 µM;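 active = inhibition above a per-plate cutoff, the mean inhibition of test compounds on that plate plus 3 SD, cut at about 49% in these data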;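 also: 0% = DMSO plus EC80 beta-PEA response and 100% = DMSO alone without agonist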
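Test system: CHO RD-HGA16 cells bearing hTAAR1 | Reagent: β-PEA, EC80 | Compound dosing: 3 µM, single point | Schedule: Dye loading 75 min at 37 °C, then 30 min room temperature | Signal: Calcium fluorescence with Fluo-8 | Evaluation: Percent inhibition of PEA-evoked calcium signal, max/basal emission ratio | Control set: DMSO-only wells and EC80 β-PEA-stimulated wells | Repeats: Singlicate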
GPR7 antagonist = blocks human GPR7 receptor signaling; GPR7-expressing cells, fluorescence antagonist assay; inhibition, % at 4.4 µM; 1.1% of 290,000 active; AID 1861; in the data active = inhibition above about 16%, passing the limit was not always enough;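 also: cells stimulated with the agonist NPW; 0% = agonist with vehicle and 100% = vehicle without agonist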
Target sequence (P48145 whole entry, looked up): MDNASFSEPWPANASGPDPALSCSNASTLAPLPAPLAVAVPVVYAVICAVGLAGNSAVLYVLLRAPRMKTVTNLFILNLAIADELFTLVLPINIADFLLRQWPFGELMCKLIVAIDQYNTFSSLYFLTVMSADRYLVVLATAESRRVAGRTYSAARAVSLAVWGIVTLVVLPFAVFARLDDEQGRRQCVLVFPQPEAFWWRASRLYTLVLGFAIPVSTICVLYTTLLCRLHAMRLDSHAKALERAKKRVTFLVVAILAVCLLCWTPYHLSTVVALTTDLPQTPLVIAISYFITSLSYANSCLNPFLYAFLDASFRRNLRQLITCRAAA
GPR7 antag conf = human GPR7 antagonism, confirmation assay; GPR7-expressing cells, calcium fluorescence antagonist mode; 52% of 2,400 active; AID 1952; inhibition, % at 4.4 µM; shares compounds with GPR7 antagonist; in the data active = inhibition above about 24%;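 also: stimulated with the GPR7 agonist NPW; 0% = agonist plus vehicle and 100% = vehicle alone without agonist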
MCHR1 antag = counter-screen for GPR7 antagonists: antagonists of human MCHR1; shares compounds with GPR7 antagonist; MCHR1-expressing cells, fluorescence antagonist assay; inhibition, % at 4.4 µM; 62% of 2,400 active; AID 2148; in the data active = inhibition above about 22%;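 also: 0% = vehicle with agonist and 100% = vehicle without agonist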
Starred values were filed as active, the others as inactive; x = no result given.

SMILES | OX1R antag-1 | CHO parental Ca | TAAR1 agonist | OX1R antag-2 | TAAR1 antag | GPR7 antagonist | GPR7 antag conf | MCHR1 antag
COc1c(Br)cc(Br)cc1/C=N/n1c(C)nnc1C | -16.9 | -9.9 | 0.0 | 13.2 | -4.3 | 26.9* | 0.0 | 10.3
Cc1ccc(NC2SC(=O)N(Cc3cccc(C(=O)O)c3)C2=O)cc1 (stereo unspecified) | 13.9 | 2.1 | 4.2 | 7.5 | -7.6 | 29.2* | 4.5 | -4.4
O=C(CCc1ccccc1)N1CCN(c2ccc([N+](=O)[O-])cc2)CC1 | 7.9 | 2.5 | -0.6 | 24.0 | -1.1 | 26.4* | 37.1* | 37.3*
C[C@@H](C(=O)NC1CCCC1)N1C(=O)N2CCc3c([nH]c4ccccc34)[C@@]2(C)C1=O | -8.6 | -1.8 | 6.7 | 18.3 | 7.4 | 25.7* | 23.3 | 5.8
CCOC(=O)C1CCCN(C(=O)c2cnn3c(C(F)(F)F)cc(-c4ccccc4)nc23)C1 (stereo unspecified) | -19.2 | -23.6 | 0.9 | 9.2 | 17.7 | 25.1* | 14.5 | 10.0
CCOC(=O)C1(Cc2ccccc2C)CCCN(C(=O)c2sccc2C)C1 (stereo unspecified) | -15.2 | -11.8 | 5.7 | 10.3 | -20.1 | 43.0* | 14.7 | 48.2*
CC(C)CNS(=O)(=O)c1ccc(CCC(=O)N2CCN(c3ccc(F)cc3)CC2)cc1 | -8.9 | -13.5 | 6.8 | 30.5 | 7.5 | 29.9* | 6.5 | 42.5*
O=C(Nc1ccc(N2CCN(C(=O)c3ccccc3)CC2)cc1)c1ccc(Br)o1 | -21.6 | -16.2 | 12.5 | 22.8 | 31.6 | 38.2* | 38.9* | 32.4*
O=C(CSc1nnc(Cc2cccs2)n1Cc1ccco1)Nc1cccc(Cl)c1 | -5.6 | -11.8 | 9.7 | 35.9 | 17.9 | 21.2* | 24.6* | 33.1*
O=C1NC(=S)S/C1=C/c1ccc(N2CCOCC2)o1 | 0.6 | -2.8 | x | 29.4 | x | -8.1 | x | x
COc1ccc(C=O)cc1CSc1nnc(COc2cccc3cccnc23)o1 | -25.0 | -24.6 | 13.6 | 42.2 | 20.7 | 24.5* | 10.2 | 26.7*
CN1CCN(c2ccccc2NC(=O)COc2ccccc2)CC1 | -27.5 | -20.4 | 3.6 | 13.3 | -1.3 | 21.6* | 15.4 | 11.8
CCOc1ccc(C2=Nn3cnnc3SC2)cc1 | -12.4 | -2.6 | 12.8 | 8.8 | 1.4 | -9.2 | x | x
CCCNC(=O)Cn1cnc2sc(C(=O)N3CCN(Cc4ccc5c(c4)OCO5)CC3)c(C)c2c1=O | -4.2 | 5.5 | 1.1 | 7.7 | 2.9 | -7.9 | x | x
Cc1ccc2sc(N(CCCN(C)C)C(=O)c3ccc(Br)s3)nc2c1C | -19.9 | 1.9 | 27.4 | 20.8 | 19.4 | 41.1* | 50.7* | 56.2*
COC(=O)C1=C(C)N(Cc2ccc(Br)cc2)C(=S)NC1c1cccc(F)c1 (stereo unspecified) | x | x | 3.0 | x | 35.8 | x | x | x
O=C(Nc1cccnc1)Nc1cc(Cl)cc(Cl)c1 | -3.5 | 1.8 | 12.3 | 26.1 | 17.8 | 8.7 | x | x
CN(C1CCCCC1)S(=O)(=O)c1ccc(C(=O)N2CCN(c3nc4ccccc4s3)CC2)cc1 | -17.4 | -9.6 | 0.1 | 6.3 | -2.5 | 22.3* | 16.6 | 44.2*
COC(=O)c1cc(C)sc1NC(=O)CCCC(=O)O | -17.0 | -12.3 | -0.4 | 10.0 | 5.9 | 17.6 | x | x
CC(=O)Nc1cccc(-c2nc3ccccc3[nH]2)c1 | -15.4 | 13.3 | 3.9 | 14.0 | 10.2 | -4.9 | x | x
CC(C)(C)c1ccc(/C([O-])=C(/C(=S)NCc2ccco2)[n+]2ccccc2)cc1 | -5.2 | -4.8 | x | 36.2 | x | -9.2 | x | x
CN1C(=O)C(=C2CCCCCC2)SC1=S | -10.0 | -17.8 | 15.5 | 32.0 | -19.9 | 30.5* | -6.5 | -3.1
CC(NCCC(Cc1ccccc1)c1ccco1)c1ccccc1 (stereo unspecified) | -13.9 | -2.1 | 2.9 | 8.1 | -7.1 | 24.5* | 40.9* | 50.1*
CCCN(CC(=O)Nc1cc(Cl)ccc1Cl)C(=O)c1ccc2n[nH]nc2c1 | -25.6 | -21.5 | 3.2 | 0.7 | -3.6 | x | x | x
Cc1cc(Br)ccc1NC(=O)CN(C)Cc1cccs1 | -32.8 | -22.2 | 3.8 | 29.1 | -0.5 | -10.6 | x | x
SMILES | OX1R antag-1 | CHO parental Ca | TAAR1 agonist | OX1R antag-2 | TAAR1 antag | GPR7 antagonist | GPR7 antag conf | MCHR1 antag
CC1(C(=O)NS(=O)(=O)c2ccccc2Cl)CCN1C(=O)c1cccc2ccccc12 (stereo unspecified) | x | x | 1.9 | x | -20.5 | x | x | x
O=C(Nc1ccc(N2CCOCC2)c(Cl)c1)c1ccc(-n2cnnc2)cc1 | -6.5 | 2.7 | 2.2 | 14.8 | 1.2 | 4.0 | x | x
CCOC(=O)c1c(C)oc2c1c1c(c3ccccc32)OCN(Cc2cccnc2)C1 | x | x | x | x | x | -16.9 | x | x
Cn1cc(CCOCc2ccccc2)c2ccccc21 | x | x | -1.1 | x | -13.0 | x | x | x
O=C(COC(=O)/C=C/c1ccc(Cl)cc1)NCCc1ccccc1 | -15.8 | 4.1 | 7.4 | 0.1 | -7.8 | 21.3* | -0.9 | -0.8
O=C(CCCn1c(=O)oc2ccccc21)NC1CCCCCC1 | -25.5 | -18.4 | x | 10.6 | x | 21.0* | -9.8 | -4.1
COC(=O)N1C[C@H](OC(=O)c2ccc(-c3ccccc3)cc2)[C@H]2C[C@@H]1c1ccccc1O2 | x | x | -0.1 | x | -15.8 | x | x | x
CCOC(=O)C1C(C#N)=C(N)OC(C)=C1c1ccncc1 (stereo unspecified) | -7.6 | -10.0 | 1.1 | 27.8 | 1.0 | 13.0 | x | x
CCOc1cc(CNCCO)cc(Br)c1OCc1ccc(Cl)cc1 | 10.3 | 0.6 | 40.1* | 4.5 | 26.8 | 53.6* | 70.2* | 78.0*
O=C(Cc1n[nH]c(=O)c2ccccc12)N1CCN(c2ccc(F)cc2)CC1 | -9.1 | -0.1 | 9.2 | -0.9 | -12.0 | 21.7* | -7.3 | 4.0
Oc1ccc(C[C@H]2CNCCN2CCCCC2CCCCC2)cc1 | 4.6 | 21.0 | 33.9 | 8.1 | 13.2 | x | x | x
CCCCC(OC(=O)CN1C(=O)COc2ccccc21)C(=O)NC1CCCCC1 (stereo unspecified) | -32.1 | -9.7 | 5.0 | 21.6 | -13.5 | 30.8* | 38.4* | 24.1*
CCn1cc([N+](=O)[O-])c(C(=O)N2N=C(c3ccc(O)c(OC)c3)CC2c2ccccc2O)n1 (stereo unspecified) | -15.8 | -23.4 | 11.6 | 13.8 | 27.6 | -10.2 | x | x
CC(C)CCCN1C(Nc2ccccc2)=NC[C@@H]1Cc1ccccc1 | -38.5 | -30.4 | x | 17.2 | x | 35.8* | 31.0* | 24.3*
COc1ccc2[nH]c3c(c2c1)CCN1C(=O)N([C@@H](C)C(=O)NC2CCCCC2C)C(=O)[C@]31C (stereo partly specified) | -3.5 | -17.2 | -1.2 | 47.0* | -14.6 | 22.8* | 9.8 | 58.3*

Source: PubChem BioAssay (The Scripps Research Institute Molecular Screening Center)
